In assay [1] the target is T1, Neuropilin-1 (Homo sapiens, UniProt O14786). The experiment in a line: Inhibition of biotinylated VEGF-A165 binding to recombinant NRP1 (unknown origin) measured after 2 hrs by competition binding assay. The method in brief:
(§1)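 Competition ELISA. Wells coated overnight at room temperature with recombinant chimeric NRP-1 or KDR in PBS, then blocked with 0.5% BSA/PBS for 1 h at 37 °C. Biotinylated VEGF-A165 (5 ng/mL, heparin-containing blocking buffer) incubated 2 h at room temperature with or without compound; unlabelled VEGF-A165 as positive control. Bound tracer detected with streptavidin-HRP, read at 450 nm. Three independent experiments, triplicates.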

Assay [2] has as its target T1, Neuropilin-1. As to the kind of experiment: Binding affinity to NRP1 in HUVEC assessed as ratio of phosphorylated ERK to total ERK at 50 uM by Western blot analysis. Format: cell-based. The method in brief: (§2)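 HUVECs exposed to 50 µM compound; tuftsin as reference. Lysate protein (40 µg) resolved by SDS-PAGE and blotted to PVDF. Probed overnight at 4 °C for pAKT (Ser473), total AKT, pERK1/2 (Thr202/Tyr204) and total ERK1/2. ECL detection and densitometry. Phospho/total band ratio normalized to non-treated cells.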

The target of assay [3] is T1, Neuropilin-1. As to the kind of experiment: Binding affinity to NRP1 in HUVEC assessed as increase in AKT phosphorylation at 50 uM by Western blot analysis. The assay is classed as cell-based. The essentials:
as §2
A general note: In western blotting, separated proteins are transferred to a membrane and probed.

The target of assay [4] is T1, Neuropilin-1. The experiment in a line: Inhibition of biotinylated VEGF-A165 binding to recombinant NRP1 (unknown origin) at 100 uM measured after 2 hrs by competition binding assay relative to VEGF-A165. The method in brief:
as §1

Molecules are shown by their SMILES. Calls of active or inactive are those of the source. The rule behind the calls is not given here. Peptide text beside a SMILES is read from it.

In general, IC50 refers to the point on the concentration scale where inhibition reaches its midpoint. The inhibition is the relative decrease from the control value, in per cent.

T1 sequence (O14786 whole entry): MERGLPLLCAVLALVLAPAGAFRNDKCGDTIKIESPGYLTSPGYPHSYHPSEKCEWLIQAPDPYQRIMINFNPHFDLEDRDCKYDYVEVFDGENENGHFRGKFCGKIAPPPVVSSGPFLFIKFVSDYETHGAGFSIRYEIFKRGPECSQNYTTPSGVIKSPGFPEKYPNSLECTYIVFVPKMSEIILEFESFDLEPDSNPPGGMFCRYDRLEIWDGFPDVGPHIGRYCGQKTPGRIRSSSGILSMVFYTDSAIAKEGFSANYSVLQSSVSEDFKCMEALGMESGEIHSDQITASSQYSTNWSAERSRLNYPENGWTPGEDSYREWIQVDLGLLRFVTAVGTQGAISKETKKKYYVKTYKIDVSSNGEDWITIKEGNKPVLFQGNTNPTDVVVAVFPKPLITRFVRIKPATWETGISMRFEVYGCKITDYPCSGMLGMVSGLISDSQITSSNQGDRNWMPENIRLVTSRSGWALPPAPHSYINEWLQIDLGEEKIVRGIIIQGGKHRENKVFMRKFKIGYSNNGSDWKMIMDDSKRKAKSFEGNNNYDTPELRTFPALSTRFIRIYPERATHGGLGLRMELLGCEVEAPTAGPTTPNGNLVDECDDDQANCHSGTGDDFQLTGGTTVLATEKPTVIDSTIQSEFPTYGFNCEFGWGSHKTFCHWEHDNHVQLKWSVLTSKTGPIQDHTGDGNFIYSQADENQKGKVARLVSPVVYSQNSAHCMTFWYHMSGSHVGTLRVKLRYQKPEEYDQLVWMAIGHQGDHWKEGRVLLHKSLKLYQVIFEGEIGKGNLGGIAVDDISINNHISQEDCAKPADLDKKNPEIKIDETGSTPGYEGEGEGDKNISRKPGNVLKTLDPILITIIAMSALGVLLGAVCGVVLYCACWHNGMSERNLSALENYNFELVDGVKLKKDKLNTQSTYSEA

Take `C[C@@H](O)[C@H](N)C(=O)N[C@@H](CCCCN)C(=O)N1CCC[C@H]1C(=O)N[C@@H](CCCNC(=N)N)C(=O)O` (H-TKPR-OH): in assay [1], the IC50 came to 25 µM. In assay [2], the Ratio came out at 0.88. The result in assay [3] was Active.
In the case of `N=C(N)NCCc1cn(C[C@@H]2O[C@H](CC(=O)NCCc3c[nH]c4ccccc34)[C@H](O)[C@@H]2O)nn1`, the inhibition in assay [4] is 37%.
For `CC1(C)O[C@@H]2[C@H](O1)[C@H](Cn1cc(CCCNC(=N)N)nn1)O[C@@H]2CC(=O)NCCc1c[nH]c2ccccc12`, the inhibition in assay [4] is 18%.
The same measure, in the same setting: then `N=C(N)NCCCc1cn(C[C@@H]2O[C@H](CC(=O)NCCc3c[nH]c4ccccc34)[C@H](O)[C@@H]2O)nn1`, with 4%.
Still for that read-out and setting: then `CC1(C)O[C@@H]2[C@H](O1)[C@@H](CN(CCNC(=N)N)C(=N)N)O[C@@H]2CC(=O)NCCc1c[nH]c2ccccc12`, with 26%.
As to `CC1(C)O[C@@H]2[C@H](O1)[C@H](CN(CCCCCNC(=N)N)C(=N)N)O[C@@H]2CC(=O)NCCc1c[nH]c2ccccc12`, the IC50 in assay [1] turned out to be 120 µM. In addition, the inhibition in assay [4] is 52%.
As to `CC1(C)O[C@@H]2[C@H](O1)[C@H](CN(CCCCNC(=N)N)C(=N)N)O[C@@H]2CC(=O)NCCc1c[nH]c2ccccc12`, the inhibition in assay [4] is 39%.
`CC1(C)O[C@@H]2[C@H](O1)[C@H](CN(CCCNC(=N)N)C(=N)N)O[C@@H]2CC(=O)NCCc1c[nH]c2ccccc12`: the inhibition in assay [4] worked out at 5%.
On the same count and under the same terms, then `CC1(C)O[C@@H]2[C@H](O1)[C@H](Cn1cc(CCNC(=N)N)nn1)O[C@@H]2CC(=O)NCCc1c[nH]c2ccccc12`, with 5%.

Values taken from ChEMBL document CHEMBL4428108, “Carbohydrate-based peptidomimetics targeting neuropilin-1: Synthesis, molecular docking study and in vitro biological activities” (Bioorg Med Chem, 2016).
